# Screening data deposited in PubChem BioAssay by Broad Institute.
# GSIS activator = primary screen for activators of insulin secretion dependent on glucose, INS-1E cells, GLuc reporter luminescence. AID 743287. INS-1E GLuc reporter insulin secretion, 2-3 h. activation, % at 16.6 µM. 0.61% of 370,000 active;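 active means lowest replicate activation of at least 40%, so every replicate reaches that level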;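 further: 0% = median of neutral control wells and 100% = median of IBMX positive control wells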
# miR122 inh = blocks miR-122 activity in Huh7 sensor cells. Huh7 miR-122 Renilla luciferase sensor, 48 h; neutral wells = 0, positive control = 100. activation (reporter increase), % at 12.5 µM. 0.3% of 340,000 active;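 active means mean replicate activation score at least 90 and every replicate individually at or above 90; inconclusive means only one of the two criteria met; inactive means neither criterion met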;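 further: higher luciferase means less miR-122 activity so hits act as miR-122 inhibitors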
# Cneo AK release = causes C. neoformans cell lysis; adenylate kinase release luminescence, 4 h; normalised: neutral wells 0, clomiphene wells 100; lysis activity, % at 15 µM; 0.2% of 360,000 active;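 active means mean lysis activity across replicates of at least 80%, whatever share of replicates individually reach that level; inactive means mean lysis activity below 80%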
#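 Signal: Adenylate kinase release luminescence | Assay system: Log-phase Cryptococcus neoformans yeast cells | Input: Cells at 5 × 10^6 per mL | Buffer or medium: Fresh YPD growth medium | Compound: Single dose | Schedule: Static 4 h at 37 °C with compound, 1 h detection | Controls: Clomiphene | Read-out: Luminescence rise reflecting yeast cell lysis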
# HIV Env fusion = HIV envelope-mediated fusion inhibition; HeLa-JRFL Env/CEM21 cell fusion, luciferase; AID 651610; inhibition, % at 12.3 µM; 1.1% of 360,000 active;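 active means mean replicate inhibition score of at least 50 and every replicate individually at or above 50; inconclusive means only one of the two criteria met; inactive means mean below 50 and not all replicates reaching 50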;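 further: 0% = plate neutral controls and 100% = maraviroc near 300 nM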
# rRNA inh HTS = inhibitors of bacterial rRNA selective over humanized ribosomes | GFP signal change (wild-type ribosome), % (concentration not given with the values) | AID 720706 | E. coli WT GFP vs humanized-ribosome RFP mutants, fluorescence, 24 h; stronger effect = lower value; DMSO median 0, no signal -100 | 1.6% of 350,000 active;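 active means significant combined selectivity score with lowered wild-type GFP, culture density cut under 30%, mutant RFP and density less affected; inactive means any of these conditions unmet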
# F508del corr = correctors of CFTR F508del function in bronchial epithelial cells. 0.36% of 350,000 active. AID 720511. CFBE cells, YFP halide quenching; stimulated with forskolin plus potentiator P3; % fluorescence drop versus neutral controls. activity (quench increase), % at 7.58 µM;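 active means mean added fluorescence quench of at least 8% versus neutral control, with both replicates also reaching 8%; inconclusive means only one of the mean or replicate conditions met; inactive means mean below 8% and not both replicates reaching 8%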;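 further: cells transiently co-express mutant CFTR-F508del with the halide-sensitive YFP; corrector assay measuring rescue of mutant channel to the surface after 24 h compound exposure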
# AID977621 = wild-type E. coli growth inhibition versus H69 humanized strain – H69 mutant RFP, wild-type GFP, cherry-pick, dose response; shares compounds with rRNA inh HTS; fluorescence, 24 h; activity change, negative = inhibition at 50 µM; 1,900 tested, under 10 active; AID 977621;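 active means Wild-type ribosome reporter drop at least double the humanized mutant ribosome reporter drop, growth loss under a set limit; inconclusive means no clear call, values can overlap the other calls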;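 further: wild-type GFP and H69 mutant RFP strains grown together 50/50 in each well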
# AID977628 = E. coli growth inhibition, wild-type GFP versus h24 humanized RFP strain, dose response, h24 mutant RFP vs wild-type GFP, cherry-pick; shares compounds with rRNA inh HTS; E. coli WT GFP strain growth, fluorescence, 24 h; AID 977628; activity change, negative = inhibition at 50 µM; 1,900 tested, under 10 active;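 active means compound lowering the normal-ribosome reporter at least twice as much as the humanized-ribosome reporter, growth loss under a set limit; inconclusive means no clear call, values can overlap the other calls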;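 further: wild-type GFP and h24 humanized RFP strains co-cultured 1 to 1 per well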
# Starred values were filed as active, the others as inactive; ? = inconclusive; / = not tested or not shown; [ ] = another dose, or the depositor's remark. Most compounds without a hit are left out; they make up all but 3.1% or so of the library.
SMILES,GSIS activator,miR122 inh,Cneo AK release,HIV Env fusion,rRNA inh HTS,F508del corr,AID977621,AID977628
O=C(Cc1ccc(Cl)cc1)c1ccc(O)cc1,0,/,/,-22,-37*,-2,-3.6,?
c1ccc(Cc2nc3ccccc3s2)cc1,-1,9,1,-10,-18*,1,/,-12
CCC(=O)Nc1ccc2c(c1)OC[C@@H](C)N(C(=O)Cc1ccccn1)C[C@H](C)[C@H](OC)CN(C)C2=O,-2,/,/,/,0,/,/,/
CC(=O)Nc1cccc(C(=O)N/N=C/c2ccc(F)cc2)c1,9,/,/,-25,15,-2,/,/
CC(c1ccc(F)cc1)n1c(-c2ccc3ccccc3n2)n[nH]c1=S (centres undefined),11,6,32,/,-32*,1,-4.7,/
CN(Cc1ccc([N+](=O)[O-])cc1)c1ccccc1,-19,/,-2,19,-26*,2,-8.7,-8.9
COCCNC(=O)C[C@H]1C[C@H]2c3cc(N(C)C)ccc3O[C@H]2[C@@H](CO)O1,13,-1[16.7 µM],-3,-21[16.7 µM],-1,1,/,/
O=C(O)CC1(CC(=O)Nc2ccc3sccc3c2)CCCCC1,12,-1,0,-9,-26*,1,5.9,-11
CCCN(C)C[C@@H]1OCCCC[C@@H](C)Oc2ccc(NC(=O)C3CCCCC3)cc2C(=O)N([C@H](C)CO)C[C@@H]1C,16,10[16.7 µM],0,-8[16.7 µM],3,0,/,/
COc1ccccc1NC(=O)CSc1ncc(CO)n1Cc1ccc(F)cc1,0,2,4,8,-20*,-3,-15,-14
O=C(Nc1cccc(Cl)c1)N1C[C@@H]2[C@H](c3ccccc31)[C@@H](CO)N2CC1CCCCC1,-21,-3[16.7 µM],-3,/,-56*,-1,?,/
O=C(C[C@@H]1C=C[C@H](NC(=O)Nc2cc(F)ccc2F)[C@H](CO)O1)NCc1ccccn1,2,/,0,-4[16.7 µM],1,-2,/,/
COc1ccc(C(=O)c2sc3nc(-c4ccccc4)ccc3c2N)cc1OC,/,0,-1,-194,/,/,/,/
O=C(CSc1nc2ccccc2[nH]1)Nc1ccccc1F,-21,-2,1,/,-26*,3,/,?
CS(=O)(=O)c1ccc(C(=O)Nc2cccc(-c3nc4ccccc4[nH]3)c2)cc1,-2,20,-4,2,10,2,/,/
Cc1ccc(NC(=O)c2ccc3ncsc3c2)cc1S(=O)(=O)N(C)C,9,/,/,-124,-23*,-1,-4.7,/
C[C@@H]1CN([C@H](C)CO)S(=O)(=O)c2ccc(-c3ccc(C#N)cc3)cc2O[C@@H]1CN(C)Cc1cccc(F)c1,-20,13[16.7 µM],0,22[16.7 µM],-4,6,/,/
Clc1ccc(OCCn2ccnc2)c(Br)c1,22,9,3,/,/,/,/,/
c1cc(-c2cc3cc4c(cc3cn2)OCO4)cs1,1,6,-2,-269,6,0,/,/
C=C(C)Cn1c(=O)c2c(nc3n2CC(C)CN3Cc2ccccc2)n(C)c1=O (centres undefined),-4,0,-5,24,-24*,0,-16,?
Cc1ccc(C#CC[N+](C)(C)CC#Cc2ccccc2)cc1,-39,-7,/,-8,-54*,-3,/,?
COc1ccc(CNC(=O)c2cc3c(s2)CN(Cc2ccccc2)C3)cc1,-7,-1,/,-11,-22*,-2,-20,/
O=C(NCc1ccc(F)cc1)C(c1ccco1)N(C(=O)c1csnn1)c1ccccc1 (centres undefined),2,8,5,10,0,-2,/,/
Cc1ccc(S(=O)(=O)Nc2ccc3c(c2)C(=O)N([C@H](C)CO)C[C@H](C)[C@H](CN(C)C)OCCCC[C@H](C)O3)cc1,10,1[16.7 µM],3,6[16.7 µM],-4,0,/,/
C[C@@H]1CN([C@H](C)CO)C(=O)c2cc(NS(=O)(=O)c3cn(C)cn3)ccc2O[C@@H](C)CCCCO[C@@H]1CN(C)S(=O)(=O)c1ccc(F)cc1,-2,12[16.7 µM],0,-4[16.7 µM],-2,1,/,/
SMILES,GSIS activator,miR122 inh,Cneo AK release,HIV Env fusion,rRNA inh HTS,F508del corr,AID977621,AID977628
COC(=O)c1ccc2nc(-c3ccc(F)cc3)c(Cc3cccc(F)c3)n2c1,-3,/,/,8,-24*,3,-3.1,-6
COCC(=O)N1C[C@H](C)[C@@H](OC)CN(C)C(=O)c2cc(NC(=O)c3cc(C)on3)ccc2OC[C@H]1C,4,/,/,15[16.7 µM],2,0,/,/
Cc1ccc(S(=O)(=O)Nc2ccc3c(c2)CC(=O)N([C@@H](C)CO)C[C@H](C)[C@H](CN(C)Cc2ccc4c(c2)OCO4)O3)cc1,1,12[16.7 µM],2,/,0,-1,/,/
COc1ccc(NS(=O)(=O)c2ccc(NC(=S)NC(=O)C(C)C)cc2)cc1,/,?,13,/,/,/,/,/
Cc1cccc(NC(=O)COc2cccc3c2CCNC3=O)c1,-8,0,0,-11,-18*,-5,-9.7,-10
COCCCNc1ccn2nc(-c3ccccc3)cc2n1,0,-7,3,63*,-20*,-3,5.4,/
CCOc1ncccc1C(=O)OCC(=O)NCCCc1ccccc1,54*,2,1,?,-21*,-2,-7.2,-13
C[C@H](CO)N1C[C@H](C)[C@H](CN(C)C(=O)Nc2ccc3c(c2)OCO3)Oc2c(NC(=O)Nc3ccccc3)cccc2C1=O,-8,13[16.7 µM],-4,2[16.7 µM],-22*,1,-11,?
Cc1ccc(CCN2C(=O)c3ccccc3C2C(=O)NCc2cccnc2)cc1 (centres undefined),9,12,-3,6,-38*,-4,7.8,?
C[C@@H]1CN([C@@H](C)CO)C(=O)c2cc(NC(=O)C3CC3)ccc2O[C@H]1CN(C)C(=O)Nc1ccc(C(F)(F)F)cc1,-14,27[16.7 µM],7,/,-29*,3,-18,-13
COC(=O)c1ccc2nc(-c3ccco3)c(Cc3ccc(C)cc3)n2c1,36,-2,6,1,-29*,0,-6.3,?
Cc1cccc(OCCC(=O)Nc2ccc(F)c(F)c2)c1,-41,-4,-1,3,-41*,4,4.6,/
COc1ccc(-n2cc(CNCCc3ncc(C)[nH]3)c(-c3ccccc3Cl)n2)cc1,0,-7,-3,3,3,/,/,/
Cc1noc(C)c1NC(=O)Nc1ccc2c(c1)CC(=O)N([C@H](C)CO)C[C@H](C)[C@@H](CN(C)Cc1ccc3c(c1)OCO3)O2,-9,-1[16.7 µM],-1,-14[16.7 µM],4,-2,/,/
